Data set [1] can be described thus: Bmax value was measured on A-beta-40 fibrils at high salt. The method in brief:
(§1)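 Synthetic Aβ40 fibrils (50 µM total Aβ40 stock, 20 µL added to 180 µL probe solution) were incubated with probe at 2–18 µM final in pH 7.4 10 mM phosphate, with 100 or 0 mM NaCl. Stocks for the Re complexes were in methanol, ≤3 vol % final. The mixture was held 1 h at 25 °C, then fibrils were pelleted by centrifugation.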

A short description of data set [2]: Apparent dissociation constant was measured at 110 mM salt. The method in brief: as §1
A short description of data set [3]: Partition coefficient (P). Particulars: octanol/water.
A short description of data set [4]: Apparent dissociation constant was measured at 10 mM salt. The method in brief: as §1
A short description of data set [5]: max value was measured on A-beta-40 fibrils at low salt. The gist of the method: as §1

pKd: −log10 of the molar value.

Take `Nc1c(/N=N/c2ccc(-c3ccc(/N=N/c4cc(S(=O)(=O)O)c5ccccc5c4N)cc3)cc2)cc(S(=O)(=O)O)c2ccccc12` [CONGO RED]: the Bmax is 2.6 in data set [1] and 0.6 in data set [5]. Further, the negative logarithm of the Kd (pKd) (commonly the Kd on a negative log10 scale, so that one unit is a factor of ten) in data set [2] is 5.82; in data set [4] it was 5.96. The molecule also displayed a P in data set [3] of 0.16.

For the origin of these results see ChEMBL document CHEMBL1132314, “Synthesis and amyloid binding properties of rhenium complexes: preliminary progress toward a reagent for SPECT imaging of Alzheimer's disease brain” (J Med Chem, 1999).
